Measured values as given in ChEMBL document CHEMBL2384994, “Discovery and evaluation of piperid-4-one-containing mono-carbonyl analogs of curcumin as anti-inflammatory agents” (Bioorg Med Chem, 2013).
Activity calls are given as the source filed them. The calls are words filed in the database; no cut-off is given here.

Experiments:
[1] = target: MAP kinase p38 (Mus musculus) (UniProt P47811+O08911+Q9WUI1+Q9Z1B7); test: Inhibition of LPS-induced p38 phosphorylation in ICR mouse MPM cells at 10 uM incubated for 2 hrs prior to LPS-challenge measured after 1 hr by Western blot analysis; format: cell-based
How it was run: (§1)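 Primary peritoneal macrophages from ICR mice plated at 1.2 × 10⁶/plate overnight. Pretreated with DMSO or compound for 2 h, then LPS 10 ng/mL for 1 h. Cells lysed; 40–60 µg lysate run on 10% SDS-PAGE and blotted to nitrocellulose. Blocked in TBS pH 7.6 with 0.05% Tween 20 and 5% milk. Probed for IκB, p-JNK, p-ERK, p-p38 against GAPDH or the total protein. Detection by HRP secondary and ECL. Optical density given as % of control.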

[2] = system: RAW264.7; test: Antiinflammatory activity in mouse RAW264.7 cells assessed as inhibition of LPS-induced IL6 release at 10 uM incubated for 2 hrs prior to LPS-challenge measured after 22 hrs by ELISA relative to LPS-treated control; format: functional
How it was run: (§2)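 Pretreated with compound or DMSO vehicle for 2 h (screen at 10 µM; dose series 1, 5, 10 µM), then LPS 0.5 µg/mL for 22 h. Medium IL-6 measured by ELISA, normalized to cellular total protein, expressed as % of LPS control. Mean ± SE of 3–6 independent experiments.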

[3] = system: MPM; test: Inhibition of LPS-induced JNK phosphorylation in ICR mouse MPM cells at 10 uM incubated for 2 hrs prior to LPS-challenge measured after 1 hr by Western blot analysis; format: cell-based; how it was run: as §1
[4] = system: RAW264.7; test: Antiinflammatory activity in mouse RAW264.7 cells assessed as inhibition of LPS-induced IL6 release incubated for 2 hrs prior to LPS-challenge measured after 22 hrs by ELISA; format: functional, cell-based; how it was run: as §2
[5] = system: Mus musculus; test: Antiinflammatory activity in C57BL/6 mouse assessed as protection against LPS-induced septic death by measuring survival at 15 mg/kg, ip administered 15 mins prior to LPS challenge measured after 7 days relative to vehicle-treated control; format: functional; conditions: route intraperitoneal
How it was run: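 Male C57BL/6 mice (18–22 g), n = 10 per group, given compound ip 15 min before LPS (20 mg/kg, iv). Compound at 2 mg/mL in water with macrogol 15 hydroxystearate (5–10% final) ± medium-chain triglycerides (0.5–2% final), dissolved at 37 °C. Vehicle was 10% solubilizer plus 2% MCT. Survival and body weight recorded every 24 h for 7 days.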

[6] = system: MPM; test: Inhibition of LPS-induced JNK phosphorylation in ICR mouse MPM cells incubated for 2 hrs prior to LPS-challenge measured after 1 hr by Western blot analysis; format: cell-based; how it was run: as §1
[7] = system: Mus musculus; test: Toxicity in C57BL/6 mouse assessed as decrease in body weight at 20 mg/kg, ip after 3 days; format: organism-based; design: dose 20 mg/kg, route intraperitoneal; conditions: in vivo, 72 h
How it was run: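 Male C57BL/6 mice (18–22 g) given compound ip at 20 mg/kg, prepared at 2 mg/mL in water with macrogol 15 hydroxystearate (5–10%) ± MCT (0.5–2%). Vehicle was 10% solubilizer with 2% MCT. LPS 20 mg/kg iv given 15 min later. Body weight and survival recorded every 24 h for 7 days; n = 10 per group.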

[8] = system: MPM; test: Inhibition of LPS-induced ERK phosphorylation in ICR mouse MPM cells at 10 uM incubated for 2 hrs prior to LPS-challenge measured after 1 hr by Western blot analysis; format: cell-based; how it was run: as §1
[9] = system: RAW264.7; test: Cytotoxicity against mouse RAW264.7 cells; format: cell-based
[10] = system: MPM; test: Inhibition of NFkappaB activation in ICR mouse MPM cells assessed as inhibition of LPS-induced IkappaB degradation at 10 uM incubated for 2 hrs prior to LPS-challenge measured after 1 hr by Western blot analysis; format: cell-based; how it was run: as §1
[11] = system: MPM; test: Inhibition of NFkappaB activation in ICR mouse MPM cells assessed as inhibition of LPS-induced IkappaB degradation incubated for 2 hrs prior to LPS-challenge measured after 1 hr by Western blot analysis; format: cell-based; how it was run: as §1
[12] = system: MPM; test: Inhibition of LPS-induced ERK phosphorylation in ICR mouse MPM cells incubated for 2 hrs prior to LPS-challenge measured after 1 hr by Western blot analysis; format: cell-based; how it was run: as §1

O=C1/C(=C/c2ccc(O)cc2)CNC/C1=C\c1ccc(O)cc1
inhibition [1]: inactive

CN1C/C(=C\c2ccccc2F)C(=O)/C(=C/c2ccccc2F)C1
inhibition [2]: Active

O=C(/C=C/c1ccc(O)c(O)c1)/C=C/c1ccc(O)c(O)c1
inhibition [2]: Active

CCN1C/C(=C\c2ccccc2Br)C(=O)/C(=C/c2ccccc2Br)C1
inhibition [2]: Active

O=C1/C(=C/c2ccccc2F)CNC/C1=C\c1ccccc1F
inhibition [2]: Active

COc1ccc(/C=C2\CN(C)C/C(=C\c3ccc(OC)c(OC)c3)C2=O)cc1OC
inhibition at 10 µM [2]: 90%

CN1C/C(=C\c2ccc(F)cc2)C(=O)/C(=C/c2ccc(F)cc2)C1
inhibition [2]: Active

O=C1/C(=C/c2ccc(O)c(O)c2)CCC/C1=C\c1ccc(O)c(O)c1
inhibition [2]: Active

COc1cc(/C=C/C(=O)CC(=O)/C=C/c2ccc(O)c(OC)c2)ccc1O
inhibition [3]: Active

COc1ccc(/C=C2\CNC/C(=C\c3ccc(OC)c(OC)c3)C2=O)cc1OC
IC50 [4]: 2.68 µM | inhibition [4]: Dose-dependent effect | Activity [5]: 60% | inhibition [6]: Dose-dependent effect | Activity [7]: Toxic | inhibition [8]: Active | inhibition at 10 µM [2]: 98% | Activity [9]: Non-toxic | inhibition [3]: Active | inhibition [10]: Active | inhibition [11]: Dose-dependent effect | inhibition [12]: Dose-dependent effect

O=C1/C(=C/c2cccc(O)c2)CNC/C1=C\c1cccc(O)c1
IC50 [4]: 4.19 µM | inhibition [4]: Dose-dependent effect | Activity [9]: Non-toxic

CCCN1C/C(=C\c2ccc(OC)c(OC)c2)C(=O)/C(=C/c2ccc(OC)c(OC)c2)C1
inhibition [1]: inactive | IC50 [4]: 2.04 µM | inhibition [4]: Dose-dependent effect | inhibition [8]: inactive | inhibition at 10 µM [2]: 90% | Activity [9]: Non-toxic | inhibition [3]: inactive | inhibition [10]: inactive

O=C1/C(=C/c2ccc(O)c(O)c2)CC/C1=C\c1ccc(O)c(O)c1
inhibition [2]: Active

COc1cc(/C=C2\CNC/C(=C\c3cc(OC)c(OC)c(OC)c3)C2=O)cc(OC)c1OC
IC50 [4]: < 1 µM | inhibition [4]: Dose-dependent effect | Activity [5]: 80% | Activity [7]: Toxic | inhibition [8]: Active | inhibition at 10 µM [2]: 96% | Activity [9]: Non-toxic | inhibition [10]: Active | inhibition [11]: Dose-dependent effect | inhibition [12]: Dose-dependent effect

CCCN1C/C(=C\c2ccccc2Cl)C(=O)/C(=C/c2ccccc2Cl)C1
inhibition [2]: Active
